# Data: paper PMC6044135 (Indian Journal of Pharmacology, 2018)
# Legend:
# [1] = intraperitoneal administration, ref 32 (Kirman et al.); cited from earlier work
# [2] = may be caused by the ligand (picolinate); cited from earlier work
# [3] = Bioavailability analysis; assay type: in vivo, Sprague-Dawley rat; conditions: for absolute bioavailability (FAB): AUCig × 100%/AUCiv; for relative bioavailability (FRB): oral, AUC chromium malate × 100%/AUC chromium picolinate
# How it was run: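 AUCs came from compartment-model fits of serum Cr–time data in SD rats of each sex. Dosing was 20 μg Cr/kg bw by oral gavage or caudal-vein injection. Relative bioavailability = AUC of test compound ×100%/AUC of chromium picolinate, both oral. Absolute bioavailability = AUC intragastric ×100%/AUC IV.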
# [4] = Faeces distribution of Cr; assay type: in vivo, Sprague-Dawley rat; conditions: oral gavage, 20 μg Cr/kg bw; for feces concentration of Cr: at 5 h
# [5] = cited from earlier work
# [6] = cited from earlier work; remark: listed apart in the source
# [7] = system: rats with type 2 diabetes; conditions: cited from earlier work
# [8] = system: diabetic mice; conditions: cited from earlier work
# [9] = cited from earlier work; remark: listed apart in the source
# [10] = Tissue distribution of Cr; assay type: in vivo, Sprague-Dawley rat; conditions: oral gavage; for level of Cr in brain / level of Cr in heart / level of Cr in kidney / level of Cr in liver / level of Cr in lung / level of Cr in spleen: at 12 h
# How it was run: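 Male and female SD rats were dosed by oral gavage and killed under anhydrous diethyl ether anaesthesia at 0.25–48 h postdose. Heart, liver, spleen, lung, kidneys and brain were collected, wet-digested as for serum, and Cr measured by simultaneous ICP-OES. Results given per g tissue.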
# [11] = Pharmacokinetics of serum Cr after oral gavage; assay type: in vivo, Sprague-Dawley rat; conditions: for serum concentration of Cr: at 1.5 h
# How it was run: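 SD rats (180 ± 10 g, male and female, 10/group) received 20 μg Cr/kg bw either by gavage after a 12 h fast or via the caudal vein. Blood was drawn retro-orbitally into heparinized tubes at 0–72 h, over 21 time points. Serum (10,000 g, 10 min, 4°C) was wet-digested, 0.1 mL in nitric/perchloric acid (1:4, v/v), and Cr read by simultaneous ICP-OES. Compartment model chosen by AIC and F-test.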
# [12] = cited from earlier work; remark: listed apart in the source
smiles,measurement,setting,value
[Cl][Cr]([Cl])[Cl] [chromium trichloride],order of chromium level in mouse organs,[1],liver > kidney > pancreas > spleen > testes > lungs > heart > brain
"O=C([O-])c1ccccn1.O=C([O-])c1ccccn1.O=C([O-])c1ccccn1.[Cr+3] [Chromium picolinate, chromium picolinate]","genotoxicity, cytotoxicity, and tumorigenesis",[2],"had shown the genotoxicity, cytotoxicity, and tumorigenesis"
"O=C(O)CC(O)C(=O)O.O=C(O)CC(O)C(=O)O.O=C(O)CC(O)C(=O)O.[Cr].[Cr] (stereo not drawn) [Chromium malate, chromium malate]",absolute bioavailability (FAB),[3]; female rats,113.28% ± 1.72%
same,relative bioavailability (FRB),[3]; female rats,105.28% ± 1.62%
same,absolute bioavailability (FAB),[3]; male rats,111.80% ± 1.81%
same,relative bioavailability (FRB),[3]; male rats,115.73% ± 2.03%
same,feces concentration of Cr,[4]; female rats,0.47 ± 0.04 µg/g
same,feces concentration of Cr,[4]; male rats,0.50 ± 0.06 µg/g
same,feces concentration of Cr in comparison with chromium picolinate group,[4]; same gender rats,no notable change
same,toxicity in the acute toxicity study and subacute toxicity study,[5],nontoxic
same,90-day repeated dose oral toxicity and reproductive toxicity,[6],no remarkable influence
same,FBG level and insulin resistance,[7],could improve FBG level and insulin resistance
same,blood glucose level,[8],could improve blood glucose level
same,oxidative DNA damage,[9],no oxidative DNA damage
same,level of Cr in brain,[10]; female rats,0.6 µg/g
same,level of Cr in heart,[10]; female rats,0.50 µg/g
same,level of Cr in kidney,[10]; female rats,0.78 µg/g
same,level of Cr in liver,[10]; female rats,0.60 µg/g
same,level of Cr in lung,[10]; female rats,0.49 µg/g
same,level of Cr in spleen,[10]; female rats,0.40 µg/g
same,tissue distribution of Cr in comparison with control (male and female) groups,[10]; male and female rats,no notable change
same,level of Cr in brain,[10]; male rats,0.67 µg/g
same,level of Cr in heart,[10]; male rats,0.52 µg/g
same,level of Cr in kidney,[10]; male rats,0.84 µg/g
same,level of Cr in liver,[10]; male rats,0.61 µg/g
same,level of Cr in lung,[10]; male rats,0.52 µg/g
same,level of Cr in spleen,[10]; male rats,0.40 µg/g
same,Tmax of serum concentration of Cr,"[11]; 20 μg Cr/kg bw, sex not split",1.5 h
same,serum concentration of Cr,"[11]; female rats, 20 μg Cr/kg bw",4760 ± 550 ng/mL
same,serum concentration of Cr,"[11]; male rats, 20 μg Cr/kg bw",4630 ± 370 ng/mL
same,AUC0→∞ compared with chromium picolinate,"[11]; male rats, P ≤ 0.05",higher
same,MRT compared with chromium picolinate group,"[11]; rats of the same sex, P < 0.05",significantly higher
O=C([O-])c1cccnc1.O=C([O-])c1cccnc1.O=C([O-])c1cccnc1.[Cr+3] [chromium nicotinate],solubility,[12],poor solubility
